Experimental data from ChEMBL document CHEMBL3297654, “Synthesis, antimicrobial and cytotoxic activities, and structure-activity relationships of gypsogenin derivatives against human cancer cells” (Eur J Med Chem, 2014).
In brackets after ≈: the same amount, converted by molar mass. Activity calls are given as the source filed them. The calls are words filed in the database; no cut-off is given here.

Legend:
Salmonella typhimurium = assay: Antimicrobial activity against Salmonella typhimurium ATCC 14028 assessed as zone of inhibition at 30 uL for 24 hrs at 37 degC by disk diffusion test; type: functional, organism-based; conditions: Salmonella enterica subsp. enterica serovar Typhimurium
Outline: (§1)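 Compound (30 µL of a fresh 1000 µg/mL DMSO stock) goes into a 6 mm well cut in Mueller Hinton agar inoculated with 0.1 mL broth culture adjusted to 0.5 McFarland (about 1×10^8 cells/mL). Plates are incubated 24 h at 37 °C, then zone of inhibition diameter is measured in mm.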

Proteus vulgaris = assay: Antimicrobial activity against Proteus vulgaris ATCC 33420 assessed as zone of inhibition at 30 uL for 24 hrs at 37 degC by disk diffusion test; type: functional, organism-based; outline: as §1
Klebsiella pneumoniae = assay: Antimicrobial activity against Klebsiella pneumoniae ATCC 13882 assessed as zone of inhibition at 30 uL for 24 hrs at 37 degC by disk diffusion test; type: functional, organism-based; outline: as §1
MCF7 [1] = assay: Induction of apoptosis in human MCF7 cells at 20 uM after 48 hrs by Hoechst 33258/propidium iodide staining based phase contrast microscopic analysis; type: functional
Outline: (§2)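 Cells in 48-well plates treated with 0.5, 10, 20 or 40 µM for 24 and 48 h. Values are read at 48 h, 20 µM for test agents and 0.5 µM for controls. Staining is Hoechst 33258/propidium iodide double staining with fluorescence microscopy. Blue nuclei are viable or early-to-mid apoptotic, and pink nuclei are late apoptotic or necrotic. Apoptosis and necrosis are scored from chromatin condensation as % of cells. Cells are grown at 37 °C in 5% CO2 in RPMI, DMEM or McCoy's 5A with 10–15% heat-inactivated FCS.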

MCF7 [2] = assay: Induction of necrosis in human MCF7 cells at 20 uM after 48 hrs by Hoechst 33258/propidium iodide staining based phase contrast microscopic analysis; type: functional; outline: as §2
Bacillus cereus [3] = assay: Antimicrobial activity against Bacillus cereus ATCC 11778 assessed as zone of inhibition at 30 uL for 24 hrs at 30 degC by disk diffusion test; type: functional
Outline: (§3)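 Agar well diffusion on Mueller Hinton agar seeded with 0.1 mL broth culture (18–24 h), adjusted to 0.5 McFarland (about 1×10^8 bacteria or 1×10^6 yeast cells/mL). A 6 mm well is filled with 30 µL of compound from a fresh 1000 µg/mL DMSO stock. Plates are held at 30 °C for 24 h and inhibition zone diameter is read in mm.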

Nakaseomyces glabratus = assay: Antimicrobial activity against Candida glabrata assessed as zone of inhibition at 30 uL for 24 hrs at 30 degC by disk diffusion test; type: functional, organism-based; outline: as §3
Saccharomyces cerevisiae = assay: Antimicrobial activity against Saccharomyces cerevisiae ATCC 9763 assessed as zone of inhibition at 30 uL for 24 hrs at 30 degC by disk diffusion test; type: functional, organism-based; outline: as §3
HT-29 [4] = assay: Induction of apoptosis in human HT-29 cells at 20 uM after 48 hrs by Hoechst 33258/propidium iodide staining based phase contrast microscopic analysis; type: functional; outline: as §2
[5] = system: Staphylococcus epidermidis; assay: Antimicrobial activity against Staphylococcus epidermidis ATCC 12228 assessed as zone of inhibition at 30 uL for 24 hrs at 37 degC by disk diffusion test; type: functional, organism-based; outline: as §1
Micrococcus luteus = assay: Antimicrobial activity against Micrococcus luteus ATCC 9341 assessed as zone of inhibition at 30 uL for 24 hrs at 30 degC by disk diffusion test; type: functional, organism-based; outline: as §3
Bacillus thuringiensis [6] = assay: Antimicrobial activity against Bacillus thuringiensis assessed as zone of inhibition at 30 uL for 24 hrs at 30 degC by disk diffusion test; type: functional; outline: as §3
HeLa [7] = assay: Induction of necrosis in human HeLa cells at 20 uM after 48 hrs by Hoechst 33258/propidium iodide staining based phase contrast microscopic analysis; type: functional; outline: as §2
SAOS-2 [8] = assay: Induction of necrosis in human Saos2 cells at 20 uM after 48 hrs by Hoechst 33258/propidium iodide staining based […] microscopic analysis; type: functional; outline: as §2
Escherichia coli = assay: Antimicrobial activity against Escherichia coli ATCC 25922 assessed as zone of inhibition at 30 uL for 24 hrs at 37 degC by disk diffusion test; type: functional, organism-based; outline: as §1
Staphylococcus aureus = assay: Antimicrobial activity against Staphylococcus aureus ATCC 25923 assessed as zone of inhibition at 30 uL for 24 hrs at 37 degC by disk diffusion test; type: functional, organism-based; outline: as §1
Cyberlindnera jadinii = assay: Antimicrobial activity against Candida utilis ATCC 9950 assessed as zone of inhibition at 30 uL for 24 hrs at 30 degC by disk diffusion test; type: functional, organism-based; outline: as §3
Candida tropicalis = assay: Antimicrobial activity against Candida tropicalis assessed as zone of inhibition at 30 uL for 24 hrs at 30 degC by disk diffusion test; type: functional, organism-based; outline: as §3
Bacillus cereus [9] = assay: Antimicrobial activity against Bacillus cereus ATCC 11778 for 24 hrs by microdillution method; type: functional
Outline: (§4)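 Broth microdilution. Compound is dissolved in DMSO (2 mg/mL) and diluted in Mueller Hinton broth as two-fold serial dilutions from 256 to 0.125 µg/mL. Bacteria are pre-grown in nutrient broth at 30 °C, and the final inoculum is about 10^6 cfu/mL. Tests are incubated 37 °C for 24 h. MIC is the lowest concentration giving complete inhibition. Streptomycin is the positive control.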

Enterococcus faecalis = assay: Antimicrobial activity against Enterococcus faecalis ATCC 29212 assessed as zone of inhibition at 30 uL for 24 hrs at 37 degC by disk diffusion test; type: functional, organism-based; outline: as §1
Bacillus subtilis [10] = assay: Antimicrobial activity against Bacillus subtilis ATCC 6633 assessed as zone of inhibition at 30 uL for 24 hrs at 30 degC by disk diffusion test; type: functional; outline: as §3
HL-60 [11] = assay: Antiproliferative activity against human HL60 cells after 24 and 72 hrs by MTT assay; type: functional, cell-based
Outline: (§5)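 ATCC human cell lines are kept in RPMI, DMEM or McCoy's 5A with 10–15% heat-inactivated FCS at 37 °C and 5% CO2. They are seeded at 1×10^4–1×10^5 cells/mL in 48-well plates and exposed to 0.5, 10, 20 or 40 µM. Viability is read by MTT (590 nm) at 24 and 72 h. Growth is expressed relative to untreated cells and IC50 is fitted, in triplicate.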

Candida albicans = assay: Antimicrobial activity against Candida albicans ATCC 10231 assessed as zone of inhibition at 30 uL for 24 hrs at 30 degC by disk diffusion test; type: functional, organism-based; outline: as §3
Caco-2 [12] = assay: Induction of necrosis in human Caco2 cells at 20 uM after 48 hrs by Hoechst 33258/propidium iodide staining based phase contrast microscopic analysis; type: functional; outline: as §2
HeLa [13] = assay: Induction of apoptosis in human HeLa cells at 20 uM after 48 hrs by Hoechst 33258/propidium iodide staining based phase contrast microscopic analysis; type: functional; outline: as §2
HeLa [14] = assay: Antiproliferative activity against human HeLa cells after 24 and 72 hrs by MTT assay; type: functional, cell-based; outline: as §5
Caco-2 [15] = assay: Induction of apoptosis in human Caco2 cells at 20 uM after 48 hrs by Hoechst 33258/propidium iodide staining based phase contrast microscopic analysis; type: functional; outline: as §2
MCF7 [16] = assay: Antiproliferative activity against human MCF7 cells after 24 and 72 hrs by MTT assay; type: functional, cell-based; outline: as §5
[17] = Antiproliferative activity against human Saos2 cells after 24 and 72 hrs by MTT assay; type: functional, cell-based; conditions: SAOS-2; outline: as §5
HL-60 [18] = assay: Induction of necrosis in human HL60 cells at 20 uM after 48 hrs by Hoechst 33258/propidium iodide staining based phase contrast microscopic analysis; type: functional; outline: as §2
HT-29 [19] = assay: Induction of necrosis in human HT-29 cells at 20 uM after 48 hrs by Hoechst 33258/propidium iodide staining based phase contrast microscopic analysis; type: functional; outline: as §2
Bacillus thuringiensis [20] = assay: Antimicrobial activity against Bacillus thuringiensis for 24 hrs by microdillution method; type: functional; outline: as §4
SAOS-2 [21] = assay: Induction of apoptosis in human Saos2 cells at 20 uM after 48 hrs by Hoechst 33258/propidium iodide staining based phase contrast microscopic analysis; type: functional; outline: as §2
HL-60 [22] = assay: Induction of apoptosis in human HL60 cells at 20 uM after 48 hrs by Hoechst 33258/propidium iodide staining based phase contrast microscopic analysis; type: functional; outline: as §2
HT-29 [23] = assay: Antiproliferative activity against human HT-29 cells after 24 and 72 hrs by MTT assay; type: functional, cell-based; outline: as §5
Pseudomonas aeruginosa = assay: Antimicrobial activity against Pseudomonas aeruginosa ATCC 35032 assessed as zone of inhibition at 30 uL for 24 hrs at 37 degC by disk diffusion test; type: functional, organism-based; outline: as §1
Caco-2 [24] = assay: Antiproliferative activity against human Caco2 cells after 24 and 72 hrs by MTT assay; type: functional, cell-based; outline: as §5
Bacillus subtilis [25] = assay: Antimicrobial activity against Bacillus subtilis ATCC 6633 for 24 hrs by microdillution method; type: functional; outline: as §4

| SMILES | diameter of the inhibition zone (DIZ) (Salmonella typhimurium) | diameter of the inhibition zone (DIZ) (Proteus vulgaris) | diameter of the inhibition zone (DIZ) (Klebsiella pneumoniae) | Activity (MCF7 [1]) [%] | Activity (MCF7 [2]) [%] | diameter of the inhibition zone (DIZ) (Bacillus cereus [3]) | diameter of the inhibition zone (DIZ) (Nakaseomyces glabratus) | diameter of the inhibition zone (DIZ) (Saccharomyces cerevisiae) | Activity (HT-29 [4]) [%] | diameter of the inhibition zone (DIZ) [5] | diameter of the inhibition zone (DIZ) (Micrococcus luteus) | diameter of the inhibition zone (DIZ) (Bacillus thuringiensis [6]) | Activity (HeLa [7]) [%] | Activity (SAOS-2 [8]) [%] | diameter of the inhibition zone (DIZ) (Escherichia coli) | diameter of the inhibition zone (DIZ) (Staphylococcus aureus) | diameter of the inhibition zone (DIZ) (Cyberlindnera jadinii) | diameter of the inhibition zone (DIZ) (Candida tropicalis) | diameter of the inhibition zone (DIZ) (Enterococcus faecalis) | diameter of the inhibition zone (DIZ) (Bacillus subtilis [10]) | other results |
| --- | --- | --- | --- | --- | --- | --- | --- | --- | --- | --- | --- | --- | --- | --- | --- | --- | --- | --- | --- | --- | --- |
| CC1(C)CC[C@]2(C(=O)OCc3ccccc3)CC[C@]3(C)C(=CC[C@@H]4[C@@]5(C)CC[C@H](O)[C@@](C)(C=O)[C@@H]5CC[C@]43C)[C@@H]2C1 | inactive | inactive | inactive | 4 | 57 | inactive | inactive | inactive | 1 | inactive | inactive | inactive | 45 | 30 | inactive | inactive | inactive | inactive | inactive | inactive | MIC (Bacillus cereus [9]): inactive; IC50 (HL-60 [11]): 8.14 µM; diameter of the inhibition zone (DIZ) (Candida albicans): inactive; Activity (Caco-2 [12]): 15%; Activity (HeLa [13]): 4%; IC50 (HeLa [14]): 74.2 µM; Activity (Caco-2 [15]): 1%; IC50 (MCF7 [16]): 5.15 µM; IC50 [17]: 12.7 µM; Activity (HL-60 [18]): 48%; Activity (HT-29 [19]): 22%; MIC (Bacillus thuringiensis [20]): inactive; Activity (SAOS-2 [21]): 9%; Activity (HL-60 [22]): 6%; IC50 (HT-29 [23]): 8.51 µM; diameter of the inhibition zone (DIZ) (Pseudomonas aeruginosa): inactive; IC50 (Caco-2 [24]): 11.1 µM; MIC (Bacillus subtilis [25]): inactive |
| CC(=O)O[C@H]1CC[C@]2(C)[C@H]3CC=C4[C@@H]5CC(C)(C)CC[C@]5(C(=O)O)CC[C@@]4(C)[C@]3(C)CC[C@H]2[C@]1(C)/C=N/NC(N)=S | inactive | inactive | inactive | 6 | 63 | 14 mm | inactive | inactive | 3 | inactive | inactive | 14 mm | 65 | 61 | inactive | inactive | inactive | inactive | inactive | 14 mm | MIC (Bacillus cereus [9]; ATCC 11778, 24 h): 32 µg/mL (≈ 54.6 µM); IC50 (HL-60 [11]): 12.8 µM; diameter of the inhibition zone (DIZ) (Candida albicans): inactive; Activity (Caco-2 [12]): 29%; Activity (HeLa [13]): 2%; IC50 (HeLa [14]): 110 µM; Activity (Caco-2 [15]): 3%; IC50 (MCF7 [16]): 7.5 µM; IC50 [17]: 10.1 µM; Activity (HL-60 [18]): 67%; Activity (HT-29 [19]): 26%; MIC (Bacillus thuringiensis [20]): 32 µg/mL (≈ 54.6 µM); Activity (SAOS-2 [21]): 2%; Activity (HL-60 [22]): 2%; IC50 (HT-29 [23]): 13.3 µM; diameter of the inhibition zone (DIZ) (Pseudomonas aeruginosa): inactive; IC50 (Caco-2 [24]): 30.4 µM; MIC (Bacillus subtilis [25]; ATCC 6633, 24 h): 32 µg/mL (≈ 54.6 µM) |
